Measurements taken from ChEMBL document CHEMBL4033800, “Further Developments of the Phenyl-Pyrrolyl Pentane Series of Nonsteroidal Vitamin D Receptor Modulators as Anticancer Agents” (J Med Chem, 2018).

Experiments:
MCF7 [1] = assay: Induction of cell cycle arrest in human MCF7 cells assessed as accumulation at G0/G1 phase at 1 uM after 24 hrs by propidium iodide-staining based flow cytometry (reference value: 56.03%); assay type: functional
MCF7 [2] = assay: Induction of apoptosis in human MCF7 cells assessed as late apoptotic cells at 1 uM after 24 hrs by Annexin V-FITC/propidium iodide-staining based flow cytometry (reference value: 0.062%); assay type: functional
MCF7 [3] = assay: Induction of apoptosis in human MCF7 cells assessed as early apoptotic cells at 1 uM after 24 hrs by Annexin V-FITC/propidium iodide-staining based flow cytometry (reference value: 1.74%); assay type: functional
MCF7 [4] = assay: Induction of apoptosis in human MCF7 cells assessed as viable cells at 1 uM after 24 hrs by Annexin V-FITC/propidium iodide-staining based flow cytometry (reference value: 98.2%); assay type: functional; conditions: MCF7, 24 h, read-out: Activity
MCF7 [5] = assay: Induction of cell cycle arrest in human MCF7 cells assessed as accumulation at S phase at 1 uM after 24 hrs by propidium iodide-staining based flow cytometry (reference value: 31.55%); assay type: functional
[6] = Drug metabolism in human MCF7 cells at 1 uM after 24 hrs by HPLC analysis; assay type: ADME, cell-based; conditions: read-out: Drug metabolism
In short: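 MCF7 cells were incubated 24 h with 1 µM compound, alongside a medium-only incubation without cells. Mixtures were extracted with chloroform/methanol (3:1, v/v) and quantified by HPLC. Mean ± SEM, n = 3.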

[7] = Half life in iv dosed Sprague-Dawley rat; assay type: ADME, organism-based; conditions: in vivo
Mus musculus [8] = assay: Hypercalcemic effect in ICR mouse at 0.5 ug/kg, ip administered for 7 days measured on day 8 post-dose by MTB-based assay relative to control; assay type: ADME, organism-based; conditions: in vivo, 0.0005 mg/kg, 168 h
In short: (§1)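 Mice were dosed i.p. over a 7-day period and serum calcium was then measured. Each dose level was compared with a vehicle-treated control group (saline cited as the comparator). Data are mean ± SEM, n = 6 per group. Significance versus vehicle was reported at p < 0.05, 0.01 and 0.001.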

MCF7 [9] = assay: Induction of cell cycle arrest in human MCF7 cells assessed as accumulation at G2/M phase at 1 uM after 24 hrs by propidium iodide-staining based flow cytometry (reference value: 12.41%); assay type: functional
[10] = Drug uptake in human MCF7 cells at 1 uM after 30 mins by HPLC analysis; assay type: ADME, cell-based; conditions: mcf7, 0.5 h
In short: (§2)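 MCF7 cells were given 1 µM compound in medium with 10% FBS for 10 or 30 min. Cells and medium were extracted separately with chloroform/methanol (3:1, v/v) and analysed by HPLC. Mean ± SEM, n = 3.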

MCF7 [11] = assay: Induction of apoptosis in human MCF7 cells assessed as necrotic cells at 1 uM after 24 hrs by Annexin V-FITC/propidium iodide-staining based flow cytometry (reference value: 0.031%); assay type: functional
Mus musculus [12] = assay: Hypercalcemic effect in ICR mouse assessed as serum calcium levels at 5 ug/kg, ip administered for 7 days measured on day 8 post-dose by MTB-based assay (reference value: 7.05 mg/dl); assay type: ADME, organism-based; conditions: in vivo, 0.005 mg/kg, 168 h; in short: as §1
[13] = Drug uptake in human MCF7 cells at 1 uM after 10 mins by HPLC analysis; assay type: ADME, cell-based; conditions: mcf7, 10 min; in short: as §2
MCF7 [14] = assay: Antiproliferative activity against human MCF7 cells after 48 hrs by MTT assay; assay type: functional, cell-based; conditions: MCF7, 48 h
[15] = Bioavailability in Sprague-Dawley rat at 20 mg/kg, ip measured up to 48 hrs after administration by HPLC analysis; assay type: ADME, organism-based; conditions: in vivo
In short: (§3)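 Male Sprague-Dawley rats (180−220 g), 4 per group, dosed at 5 mg/kg i.v., 20 mg/kg i.p. or 20 mg/kg p.o. Parameters given as mean ± SD (n = 4).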

[16] = Clearance in Sprague-Dawley rat at 20 mg/kg, po by HPLC analysis; assay type: ADME, organism-based; conditions: in vivo; in short: as §3
[17] = AUC in Sprague-Dawley rat at 5 mg/kg, iv measured up to 48 hrs post administration by HPLC analysis; assay type: ADME, organism-based; set-up: dose 5 mg/kg, time < 48 hr, route intravenous; conditions: in vivo; in short: as §3
[18] = Clearance in Sprague-Dawley rat at 20 mg/kg, ip by HPLC analysis; assay type: ADME, organism-based; conditions: in vivo; in short: as §3
[19] = Oral bioavailability in Sprague-Dawley rat at 20 mg/kg measured up to 48 hrs after administration by HPLC analysis; assay type: ADME, organism-based; conditions: in vivo; in short: as §3
[20] = AUC in Sprague-Dawley rat at 20 mg/kg, ip measured up to 48 hrs post administration by HPLC analysis; assay type: ADME, organism-based; set-up: time < 48 hr, dose 20 mg/kg, route intraperitoneal; conditions: in vivo; in short: as §3
Caco-2 = assay: Antiproliferative activity against human Caco2 cells after 48 hrs by MTT assay; assay type: functional, cell-based; conditions: Caco-2, 48 h
[21] = AUC in Sprague-Dawley rat at 20 mg/kg, po measured up to 48 hrs post administration by HPLC analysis; assay type: ADME, organism-based; set-up: time < 48 hr, dose 20 mg/kg, route oral; conditions: in vivo; in short: as §3
[22] = MRT in Sprague-Dawley rat at 5 mg/kg, iv by HPLC analysis; assay type: ADME, organism-based; conditions: in vivo; in short: as §3
[23] = Clearance in Sprague-Dawley rat at 5 mg/kg, iv measured up to 48 hrs post administration by HPLC analysis; assay type: ADME, organism-based; conditions: in vivo; in short: as §3
[24] = MRT in Sprague-Dawley rat at 20 mg/kg, ip by HPLC analysis; assay type: ADME, organism-based; conditions: in vivo; in short: as §3
L02 = assay: Antiproliferative activity against human L02 cells after 48 hrs by MTT assay; assay type: cell-based; conditions: L02, 48 h
Vitamin D3 receptor = target: T1, Vitamin D3 receptor (Homo sapiens, UniProt P11473); assay: Displacement of fluormone VDR red from human full length VDR after 4 hrs by fluorescence polarization assay
T1 sequence (P11473 whole entry): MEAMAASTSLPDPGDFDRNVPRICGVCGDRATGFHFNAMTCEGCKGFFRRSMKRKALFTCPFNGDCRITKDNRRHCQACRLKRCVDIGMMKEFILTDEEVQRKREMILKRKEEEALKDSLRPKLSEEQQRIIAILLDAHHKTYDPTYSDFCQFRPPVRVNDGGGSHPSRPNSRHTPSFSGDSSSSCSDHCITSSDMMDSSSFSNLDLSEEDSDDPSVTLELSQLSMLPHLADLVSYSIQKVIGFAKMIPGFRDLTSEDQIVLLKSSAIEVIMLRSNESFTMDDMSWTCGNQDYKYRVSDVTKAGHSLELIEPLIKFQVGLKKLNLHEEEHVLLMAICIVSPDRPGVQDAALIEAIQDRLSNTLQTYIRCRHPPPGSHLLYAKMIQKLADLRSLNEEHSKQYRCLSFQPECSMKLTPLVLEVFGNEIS

[25] = Half life in Sprague-Dawley rat at 20 mg/kg, po by HPLC analysis; assay type: ADME, organism-based; conditions: in vivo; in short: as §3
PC-3 = assay: Antiproliferative activity against human PC3 cells after 48 hrs by MTT assay; assay type: functional, cell-based; conditions: PC-3, 48 h
[26] = MRT in Sprague-Dawley rat at 20 mg/kg, po by HPLC analysis; assay type: ADME, organism-based; conditions: in vivo; in short: as §3
[27] = Half life in Sprague-Dawley rat at 5 mg/kg, iv by HPLC analysis; assay type: ADME, organism-based; conditions: in vivo; in short: as §3
[28] = Half life in Sprague-Dawley rat at 20 mg/kg, ip by HPLC analysis; assay type: ADME, organism-based; conditions: in vivo; in short: as §3
HepG2 = assay: Antiproliferative activity against human HepG2 cells after 48 hrs by MTT assay; assay type: functional, cell-based; conditions: HepG2, 48 h

SMILES | Activity (MCF7 [1]) [%] | Activity (MCF7 [2]) [%] | Activity (MCF7 [3]) [%] | viability at 1 µM (MCF7 [4]) [%] | Activity (MCF7 [5]) [%] | Activity (MCF7 [9]) [%] | Activity (MCF7 [11]) [%] | IC50 (MCF7 [14]) [µM] | IC50 (Caco-2) [µM] | IC50 (L02) [µM] | IC50 (Vitamin D3 receptor) [µM] | IC50 (PC-3) [µM] | IC50 (HepG2) [µM] | also measured
C=C1/C(=C\C=C2/CCC[C@]3(C)[C@@H]([C@H](C)CCCC(C)(C)O)CC[C@@H]23)C[C@@H](O)C[C@@H]1O [CALCITRIOL] | 63.49 | 3.44 | 6.59 | 89.8 | 23.9 | 12.61 | 0.15 |  |  |  |  |  |  | metabolised at 24 h, 1 µM [6]: 27%; half-life [7]: 4.27 h; Activity (Mus musculus [8]): Non-Toxic; Drug uptake [10]: 10.4%; Activity (Mus musculus [12]): 11.04 mg/dL; Drug uptake [13]: 6.5%
CCn1c(C(=O)NC(C)CO)ccc1C(CC)(CC)c1ccc(OCC(O)C(C)(C)C)c(C)c1 (stereo not given) | 63.03 | 2.78 | 7.58 | 89.5 | 24.45 | 12.52 | 0.15 | 2.8 | > 50 | 17.4 | 0.228 | 17.4 |  | bioavailability [15]: 46.2%; CL/F [16]: 25 mL/min; AUC at 48 h [17]: 13400 ng·h/mL; CL/F [18]: 13.5 mL/min; bioavailability [19]: 25.2%; AUC at 48 h [20]: 24800 ng·h/mL; AUC at 48 h [21]: 13500 ng·h/mL; MRT [22]: 2.82 h; clearance [23]: 6.83 mL/min; MRT [24]: 8.15 h; half-life [25]: 6.89 h; MRT [26]: 10.8 h; half-life [27]: 2.44 h; half-life [28]: 3.96 h
CCn1c(C(=O)NC(CO)CCO)ccc1C(CC)(CC)c1ccc(OCCC(O)(CC)CC)c(C)c1 (stereo not given) |  |  |  |  |  |  |  | 31.4 | 40.2 | 3.04 |  | 8.76 | 24.8 | 
CCOc1ccc(NC(=O)c2ccc(C(CC)(CC)c3ccc(OCCC(O)(CC)CC)c(C)c3)n2CC)cc1 |  |  |  |  |  |  |  | > 50 | > 50 | > 50 | 4.54 | > 50 | > 50 | 
